Compound activity deposited in PubChem by several laboratories.
Shown are actives, neighbours in structure and some others; about 3.7% of the full set was active somewhere.
MT stabilizer – microtubule stabilizers in HeLa cells; HeLa tubulin immunostaining HCS, 24 h; share of cells brighter than vehicle mean+2SD; % tubulin-high responders, % at 10 µM; 200,000 compounds, 0.83% hits; AID 2205;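 active = plate Z-score above 3 for both tubulin-high and condensed-nucleus cell shares, with cell loss under 80%, at 10 µM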;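 note: anti alpha tubulin signal scored within the nucleus-defined area of each cell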
ROMK primary – modulators of human ROMK potassium channel. P48048. Tet-inducible ROMK, thallium flux fluorescence; actives lie on both sides. B-score at 10 µM. 130,000 compounds, 2% hits. AID 1918;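 active = signal ratio slope over the read window, or its plate-corrected B-score, at least 3 SD from the plate mean, either direction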;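 note: B-score of the F/F0 ratio slope over 7 to 12 s after thallium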
Cl transport mod – modulators of human KCC2 chloride dependent transport; KCC2 cells, thallium flux FluoZin-2 fluorescence; B-score of Tl+ flux slope (higher = more flux/activation; lower = inhibition) at 10 µM; 190,000 compounds, 2.2% hits;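 active = thallium flux slope and its plate-corrected score both differing from the plate sample mean at a set confidence after two filtering rounds, in either direction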;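 note: slope of fluorescence scaled to starting intensity during 10 to 20 s after thallium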
DTT redox prof – compounds producing H2O2 with reducing agent – biochemical, NIH compound library profiling, artefact control for MLSCN library redox annotation, primary screen; DTT-dependent redox cycling H2O2, phenol red/HRP absorbance; 100% = 100 µM peroxide control, 0% = buffer; activation, % at 10 µM; 200,000 compounds, 0.03% hits;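 active = activation of at least 50% relative to the plate's high and low controls in the primary single-dose screen; inactive = activation below 50%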;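 note: compound incubated with DTT at 0.8 mM final as the reducing agent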
b-catenin transl – beta-catenin nuclear translocation modulation; HeLa beta-catenin nuclear translocation, immunofluorescence imaging; nuclear translocation activity, % at 5 µM; 190,000 compounds, 0.3% hits; AID 1665;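 active = nuclear translocation activity above 50% at 5 µM, with a well cell count of 50 or more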;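 note: per-cell ratio of nuclear to cytoplasmic median beta-catenin stain intensity; plate controls were DMSO negative control for no effect and GSK-3 inhibitor IX positive control for full effect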
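System: Human HeLa cells, endogenous beta-catenin | Compound dosing: 5 µM primary, 0.02–20 µM confirmation | Timing: 24 h compound exposure at 37°C, 5% CO2 | Measured by: Fluorescence imaging of beta-catenin antibody stain plus DAPI | Read-out basis: % activation of per-cell nuclear versus cytoplasmic median beta-catenin signal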
Numbers without * were called inactive; / = no result given.

SMILES	MT stabilizer	ROMK primary	Cl transport mod	DTT redox prof	b-catenin transl
COc1ccc2c(Cl)c(C(=O)N/N=C/c3c(C)[nH]c4ccccc34)sc2c1	22*	/	0.75	1	78*
CCN(c1ccccc1)c1nc2nonc2nc1NCCO	/	/	-0.93	/	0
Cc1ccc(NC(=O)Cn2c(=O)oc3cc(S(=O)(=O)N4CCC(C)CC4)ccc32)cc1C	5	/	/	-2	/
COc1ccccc1CNC(=O)C(NC(=O)c1ccccc1)C(C)C (configuration not stated)	1	0.77	0.75	-1	-1
O=C(Nc1ccccc1N(C(=O)c1ccco1)S(=O)(=O)c1cccs1)c1ccco1	11*	0.93	-0.29	0	/
CC12CC3(C)CC(C)(C1)CC(C(=O)NC(=S)N1CCOCC1)(C2)C3	3	/	9.4*	1	-2
S=c1nc[nH]c2c1[nH]c1ccc(Cl)cc12	/	/	-0.085	/	0
CCCN(CCC)C1CC(=O)N(Cc2ccccc2)C1=O (configuration not stated)	5	-0.98	0.37	0	-2
CCN(CC)S(=O)(=O)c1ccc(NS(=O)(=O)CC23CCC(CC2=O)C3(C)C)cc1 (configuration not stated)	1	0.081	-0.45	0	1
Cc1cccc(C)c1OCC(=O)N/N=C/c1ccc2c(c1)OCO2	32*	/	0.23	-4	82*
CC(CCc1ccccc1)NC(=O)CCNC(=O)Cn1ccc2ccccc2c1=O (configuration not stated)	10	-0.056	-0.49	-2	1
Cc1ccc(N=Nc2c(N)nn(-c3ccccc3)c2N)cc1	10*	2	0.15	0	2
Cc1ccc(/C=N\NC(=O)CCc2n[nH]c(=O)[nH]c2=O)o1	3	0.29	0.039	0	0
CCCn1c(=O)c(C(=O)OCC)c(O)c2cc(Br)ccc21	1	/	-1.3	-1	-1
Cc1onc(-c2ccccc2)c1C(=O)NC(=S)Nc1sc2c(c1C#N)CCCC2	5	/	23*	0	2
COc1ccc(Cn2c(=O)c3cccnc3n(Cc3ccc([N+](=O)[O-])cc3)c2=O)cc1	3	2.8*	-0.51	-1	-3
O/N=C(/CN(O)/C=C1/C=CC=N1)c1cccs1	2	-5*	0.11	3	4
O=C(CSc1nnnn1-c1ccc2c(c1)OCO2)NCc1ccccc1	42*	/	-1.3	2	/
C=CCOC(=O)C1C(=O)CC(C)(O)C(C(=O)OCC=C)C1c1ccc(N(C)C)cc1 (configuration not stated)	3	0.088	-0.12	0	-2
COc1ccc(C(=O)NC(C)c2nnc(SCC(=O)Nc3nc(C)cs3)n2C)cc1 (configuration not stated)	0	0.1	0.94	0	0
COc1ccc(-c2c(C#N)c(N)nc3c2CCc2ccccc2-3)cc1OC	34*	/	/	1	/
Cc1ccc2cccc(Oc3ccc([N+](=O)[O-])cc3[N+](=O)[O-])c2n1	16*	/	-2.1	0	/
O=C1c2ccccc2C(=O)N1CCCCN(C(=O)c1cc2ccccc2oc1=O)c1ccc(F)cc1F	4	-0.75	-1.7	0	0
CCOc1ccc(-c2nc(CN3CCCCC3CCn3cccn3)c(C)o2)cc1 (configuration not stated)	/	/	0.043	/	0
CCn1c(Cc2ccccc2)nnc1SCC(=O)Nc1ccc(OC)cc1	2	/	0.43	2	4
SMILES	MT stabilizer	ROMK primary	Cl transport mod	DTT redox prof	b-catenin transl
O=C(NCCN1CCOCC1)c1cc2cc(Cl)cc(Cl)c2oc1=O	4	1.4	0.032	0	/
C=CCN(CC=C)C(=S)NC(=O)/C=C/c1ccc(C)cc1	8	-0.16	15*	0	2
O=C(CSc1nc(-c2ccco2)cc(C(F)(F)F)n1)Nc1cccnc1	58*	/	-0.45	0	-3
NC(=O)c1ccc(NC(=O)COC(=O)/C=C/c2ccc3c(c2)OCO3)cc1	/	/	0.8	/	2
CN(Cc1ccccc1)C(=S)NC(=O)C1CCCCC1	2	/	14*	1	1
Cc1cc(NS(=O)(=O)c2ccc(NC(=O)CCSc3ccc(F)cc3)cc2)nc(C)n1	/	/	-0.05	/	2
Nc1ccccc1Oc1c(F)c(F)c(Oc2ccccc2N)c(F)c1F	4	-0.68	-0.52	0	1
COc1cc(CC(=O)OCC(=O)N2CC(=O)Nc3ccccc32)cc(OC)c1OC	3	1.1	0.3	-1	0
O=c1c2ccccc2nc2n1C(CSc1ccccc1)CS2 (configuration not stated)	4	-1.1	0.061	0	-5
CCOc1ccccc1C1CC(=O)NC2=C1C(=O)CCC2 (configuration not stated)	58*	4.7*	/	2	22
CCOC(=O)c1c(C)[nH]c(C(=O)N/N=C\c2ccccc2Cl)c1C	23*	/	0.64	0	49
Cc1ccc2c(CC(=O)NCc3ccco3)coc2c1C	41*	1	/	7	114*
CCN1CC(CN(C)Cc2nc(-c3ccc(C(F)(F)F)cc3)no2)CC1=O (configuration not stated)	2	-0.46	-0.58	0	57*
O=C(NNC(=O)c1cccnc1SCc1cccc([N+](=O)[O-])c1)c1ccccn1	5	-0.017	6.9*	0	1
COc1ccc(-c2cc(-c3cccs3)c(C#N)c(SCC(=O)NCc3ccccc3)n2)cc1	7	/	0.19	-4	4
CCOC(=O)N1CCN(S(=O)(=O)c2ccc(C)c(C)c2)CC1	2	-0.024	/	0	-1
Nc1c2c(=O)oc(-c3ccccc3)cc2nn1-c1ccccc1	29*	/	/	2	/
CC(=O)NCCOC(=O)Nc1ccncc1	2	0.99	1.6	0	-7
O=c1c(Cc2c(F)cccc2Cl)c(O)ccn1CCCN1CCOCC1	4	0.36	0.94	-2	3
Cn1ncc(N=Cc2ccccc2)c1C(=O)Nc1cccc(Cl)c1	34*	/	-0.097	3	49
CC1(C)CC2=C(CO1)C(=S)NC(c1ccccc1)N2CC1CCCO1 (configuration not stated)	/	0.031	0.83	/	0
CCCCOc1ccc(Br)cc1/C(C)=N/NC1=NCCN1	8	/	0.0026	2	52*
CN=C(Nc1cccc(Cl)c1)SC1CC(=O)N(c2ccc(OC)cc2)C1=O (configuration not stated)	2	-1	1.4	-1	-2
COc1ccc2nc(NC(=O)c3cccc(OCc4c(C)noc4C)c3)sc2c1	30*	/	-0.073	0	72*
Cc1cc([N+](=O)[O-])ccc1NC(=O)CSc1nccc(=O)[nH]1	3	0.67	-0.99	0	1
COCCOC(=O)C1=C(C)NC(=O)NC1c1cn(-c2ccccc2)nc1-c1cccs1 (configuration not stated)	2	0.0072	0.46	0	-5
Cc1cc(C)cc(-n2ccnc2SCC(=O)O)c1	3	0.0076	0.012	-1	3
